Source: BindingDB's records for doi:10.1021/acs.jmedchem.8b02026 (Leiden University, 2019)

Experiments:
Adenosine receptor A3 [1] = biological target: T1, Adenosine receptor A3 (Homo sapiens, UniProt P0DMS8); assay: Displacement of [3H]PSB11 from human A3 adenosine receptor expressed in CHO cell membranes measured after 2 hrs by scintillation spectrometric method
T1 sequence (P0DMS8 whole entry): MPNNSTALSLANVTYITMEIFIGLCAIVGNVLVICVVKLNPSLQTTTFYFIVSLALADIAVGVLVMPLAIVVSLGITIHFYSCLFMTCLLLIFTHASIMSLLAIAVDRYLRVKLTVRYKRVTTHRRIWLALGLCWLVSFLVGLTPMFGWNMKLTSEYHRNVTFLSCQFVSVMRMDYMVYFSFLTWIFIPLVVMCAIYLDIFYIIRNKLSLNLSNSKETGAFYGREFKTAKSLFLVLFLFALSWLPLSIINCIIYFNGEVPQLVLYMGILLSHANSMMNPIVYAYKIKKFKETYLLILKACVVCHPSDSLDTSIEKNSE

Adenosine receptor A2a = Adenosine receptor A2a (Homo sapiens, UniProt P29274); assay: Displacement of [3H]ZM241385 from human A2A adenosine receptor expressed in HEK293 cell membranes measured after 2 hrs by scintillation spectrometric method
Adenosine receptor A3 [2] = biological target: T2, Adenosine receptor A3 (Homo sapiens, UniProt P0DMS8, Y265F); assay: Displacement of [3H]PSB11 from human A3 adenosine receptor Y265F (7.36) mutant transiently expressed in CHOK1 cell membranes measured after 2 hrs by scintillation spectrometric method
T2 sequence (P0DMS8 whole entry): T1 sequence (P0DMS8 whole entry)
Procedure, shortened: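 Membranes (15 µg) in 50 mM Tris-HCl, 5 mM MgCl2, 0.01% CHAPS, 1 mM EDTA, pH 7.4. Six competitor concentrations with ~10 nM [3H]PSB-11, 2 h at 25 °C. NSB from 100 µM NECA; filtration and scintillation counting; one-site fit. Three experiments, duplicate.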

Adenosine receptor A1 = biological target: T3, Adenosine receptor A1 (Homo sapiens, UniProt P30542); assay: Displacement of [3H]DPCPX from human A1 adenosine receptor expressed in CHO cell membranes measured after 2 hrs by scintillation spectrometric method
T3 sequence (P30542 whole entry): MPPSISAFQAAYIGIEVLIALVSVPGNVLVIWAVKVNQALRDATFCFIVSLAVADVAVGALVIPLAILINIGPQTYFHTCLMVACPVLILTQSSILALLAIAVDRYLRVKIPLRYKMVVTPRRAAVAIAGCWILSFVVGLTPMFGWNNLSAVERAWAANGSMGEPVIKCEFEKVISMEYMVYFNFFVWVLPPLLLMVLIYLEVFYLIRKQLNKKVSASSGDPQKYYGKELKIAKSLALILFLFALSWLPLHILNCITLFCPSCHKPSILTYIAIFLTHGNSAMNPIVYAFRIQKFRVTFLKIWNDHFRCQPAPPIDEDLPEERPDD

Adenosine receptor A2a, sequence (P29274 whole entry): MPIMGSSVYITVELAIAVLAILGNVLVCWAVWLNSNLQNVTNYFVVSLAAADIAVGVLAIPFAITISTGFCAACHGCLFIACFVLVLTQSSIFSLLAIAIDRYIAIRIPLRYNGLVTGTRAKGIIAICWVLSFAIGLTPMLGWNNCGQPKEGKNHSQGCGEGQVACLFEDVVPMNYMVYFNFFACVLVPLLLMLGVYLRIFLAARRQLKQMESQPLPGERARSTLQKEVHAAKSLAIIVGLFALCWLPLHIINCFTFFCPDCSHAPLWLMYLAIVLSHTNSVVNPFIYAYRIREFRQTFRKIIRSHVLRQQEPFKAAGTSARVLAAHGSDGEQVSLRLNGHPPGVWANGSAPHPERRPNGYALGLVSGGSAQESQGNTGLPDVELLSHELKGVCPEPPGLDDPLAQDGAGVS

SMILES	Ki (Adenosine receptor A3 [1]) [µM]	also measured
CCCn1c(=O)c2c(nc3cc(OC)ccn32)n(CCCCOC(=O)c2cccc(S(=O)(=O)F)c2)c1=O	0.079	
CCCn1c(=O)c2c(nc3cc(OC)ccn32)n(CCCNC(=O)c2ccc(S(C)(=O)=O)cc2)c1=O		Ki (Adenosine receptor A2a): 6.31 µM; IC50 (Adenosine receptor A3 [2]): 0.794 µM; Ki (Adenosine receptor A1): 15.8 µM
CCCn1c(=O)c2c(nc3cc(OC)ccn32)n(CCOC(=O)c2ccc(S(=O)(=O)F)cc2)c1=O	0.2	
CCCn1c(=O)c2c(nc3cc(OC)ccn32)n(CCCOC(=O)c2ccc(S(=O)(=O)F)cc2)c1=O	0.02	
CCCn1c(=O)c2c(nc3cc(OC)ccn32)n(CCOC(=O)c2cccc(S(=O)(=O)F)c2)c1=O	0.398	
CCCn1c(=O)c2c(nc3cc(OC)ccn32)n(CCCCNC(=O)c2cccc(S(=O)(=O)F)c2)c1=O	0.158	
CCCn1c(=O)c2c(nc3cc(OC)ccn32)n(CCCNC(=O)c2ccc(S(=O)(=O)F)cc2)c1=O		Ki (Adenosine receptor A2a): 1.26 µM; Ki (Adenosine receptor A1): 0.794 µM
CCCn1c(=O)c2c(nc3cc(OC)ccn32)n(CCCCOC(=O)c2ccc(S(=O)(=O)F)cc2)c1=O	0.032	
CCCn1c(=O)c2c(nc3cc(OC)ccn32)n(CCCOC(=O)c2cccc(S(=O)(=O)F)c2)c1=O	0.1	
CCCn1c(=O)c2c(nc3cc(OC)ccn32)n(CCCCNC(=O)c2ccc(S(=O)(=O)F)cc2)c1=O	0.032	
CCCn1c(=O)c2c(nc3cc(OC)ccn32)n(CCCNC(=O)c2cccc(S(=O)(=O)F)c2)c1=O	0.032	
